According to ChEMBL document CHEMBL1121665, “Synthesis and antiallergy activity of 4-oxo-4H-pyrido[1,2-a]thieno[2,3-d]pyrimidines” (1981):
Activity calls are given as the source filed them. The rule behind the calls is not given here.

Assays:
Rattus norvegicus [1] = experiment: Antiallergic activity in the rat passive cutaneous anaphylaxis at dose 5 mg/kg after ip; assay type: functional; details: route intraperitoneal
In short: (§1)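 Rats were immunized with ovalbumin 1 mg im plus about 10^10 Bordetella pertussis organisms (as pertussis vaccine) ip. Drug was suspended in 1% gum tragacanth/saline and given orally or ip 10–15 min before iv challenge with ovalbumin 1 mg plus 0.25% Evans blue. Wheal diameter was read 30 min later; n=5 per group; Student's t test.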

Rattus norvegicus [2] = experiment: Compound was tested for antiallergic activity in the rat passive cutaneous anaphylaxis at dose 5 mg/kg after po; assay type: functional; in short: as §1
Rattus norvegicus [3] = experiment: Compound was tested for antiallergic activity in the rat passive cutaneous anaphylaxis at dose 5 mg/kg after po; No significant activity; assay type: functional, organism-based; set-up: dose 5 mg/kg; in short: as §1
Rattus norvegicus [4] = experiment: Compound was tested for antiallergic activity in the rat passive cutaneous anaphylaxis at dose 5 mg/kg after ip; No significant activity; assay type: functional, organism-based; set-up: dose 5 mg/kg; in short: as §1
Rattus norvegicus [5] = experiment: Compound was tested for antiallergic activity in the rat passive cutaneous anaphylaxis at dose 1 mg/kg after po; assay type: functional; in short: as §1
Rattus norvegicus [6] = experiment: Compound was tested for antiallergic activity in the rat passive cutaneous anaphylaxis at dose 0.5 mg/kg after po; assay type: functional; in short: as §1
Rattus norvegicus [7] = experiment: Compound was tested for antiallergic activity in the rat passive cutaneous anaphylaxis at dose 0.1 mg/kg after intravenous administration; assay type: functional
In short: (§2)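 Ovalbumin/pertussis-immunized rat antiserum was titrated intradermally on the back 48 h before challenge. Compound was given iv, dissolved directly in the challenge solution (ovalbumin 1 mg in 1 mL saline, 0.25% Evans blue), with slight molar excess NaHCO3 if needed. Wheal diameter was measured 30 min later. Percent inhibition was taken at the highest antiserum level versus control, corrected for the extrapolated base value; groups of five.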

Rattus norvegicus [8] = experiment: Compound was tested for antiallergic activity in the rat passive cutaneous anaphylaxis at dose 1-2 mg/kg after iv administration; Inactive; assay type: functional, organism-based
Rattus norvegicus [9] = experiment: Compound was tested for antiallergic activity in the rat passive cutaneous anaphylaxis, after intravenous administration; assay type: functional; details: read-out: ID50 (the source's name); in short: as §2
Rattus norvegicus [10] = experiment: Compound was tested for antiallergic activity in the rat passive cutaneous anaphylaxis, after peroral administration; assay type: functional; details: po, read-out: ID50 (the source's name); in short: as §1

## Cc1cc2c(=O)n3cc(C(=O)O)ccc3nc2s1
Rattus norvegicus [1]
  inhibition in vivo at 5 mg/kg: 100%
Rattus norvegicus [2]
  inhibition in vivo at 5 mg/kg: 62%

## O=C(Nc1nn[nH]n1)c1ccc2nc3sc(-c4ccccc4)cc3c(=O)n2c1
Rattus norvegicus [3]
  inhibition: No significant activity
Rattus norvegicus [1]
  inhibition in vivo at 5 mg/kg: 17%

## CCOC(=O)c1ccc2nc3sc(C(C)C)cc3c(=O)n2c1
Rattus norvegicus [1]
  inhibition in vivo at 5 mg/kg: 63%

## CCc1cc2c(=O)n3cc(C(N)=O)ccc3nc2s1
Rattus norvegicus [3]
  inhibition: No significant activity
Rattus norvegicus [1]
  inhibition in vivo at 5 mg/kg: 46%

## Cc1sc2nc3ccc(C(=O)O)cn3c(=O)c2c1C
Rattus norvegicus [3]
  inhibition: No significant activity
Rattus norvegicus [1]
  inhibition in vivo at 5 mg/kg: 28%

## CCCCc1cc2c(=O)n3cc(C(N)=O)ccc3nc2s1
Rattus norvegicus [3]
  inhibition: No significant activity
Rattus norvegicus [1]
  inhibition in vivo at 5 mg/kg: 25%

## CCCCc1cc2c(=O)n3cc(-c4nnn[nH]4)ccc3nc2s1
Rattus norvegicus [1]
  inhibition in vivo at 5 mg/kg: 26%

## CCCCc1cc2c(=O)n3cc(C(=O)O)ccc3nc2s1
Rattus norvegicus [1]
  inhibition in vivo at 5 mg/kg: 52%

## Cc1sc2nc3ccc(C#N)cn3c(=O)c2c1C
Rattus norvegicus [1]
  inhibition in vivo at 5 mg/kg: 14%

## COC(=O)c1ccc2nc3scc(C)c3c(=O)n2c1
Rattus norvegicus [1]
  inhibition in vivo at 5 mg/kg: 23%

## Cc1cc2c(=O)n3cc(-c4nnn[nH]4)ccc3nc2s1
Rattus norvegicus [3]
  inhibition: No significant activity
Rattus norvegicus [1]
  inhibition in vivo at 5 mg/kg: 100%

## CCOC(=O)c1sc2nc3ccc(C(=O)OC)cn3c(=O)c2c1C
Rattus norvegicus [4]
  inhibition: No significant activity

## CCCc1cc2c(=O)n3cc(C(=O)O)ccc3nc2s1
Rattus norvegicus [5]
  inhibition in vivo at 1 mg/kg: 18%
Rattus norvegicus [1]
  inhibition in vivo at 5 mg/kg: 68%

## CCc1cc2c(=O)n3cc(C(=O)O)ccc3nc2s1
Rattus norvegicus [6]
  inhibition in vivo at 0.5 mg/kg: 69%
Rattus norvegicus [7]
  inhibition in vivo at 0.1 mg/kg: 33%
Rattus norvegicus [1]
  inhibition in vivo at 5 mg/kg: 100%

## Cc1sc2nc3ccc(C(=O)Nc4nn[nH]n4)cn3c(=O)c2c1C
Rattus norvegicus [3]
  inhibition: No significant activity
Rattus norvegicus [1]
  inhibition in vivo at 5 mg/kg: 94%

## Cc1cc2c(=O)n3cc(C(N)=O)ccc3nc2s1
Rattus norvegicus [1]
  inhibition in vivo at 5 mg/kg: 100%
Rattus norvegicus [2]
  inhibition in vivo at 5 mg/kg: 38%

## O=c1c2cc(-c3ccccc3)sc2nc2ccc(-c3nnn[nH]3)cn12
Rattus norvegicus [3]
  inhibition: No significant activity
Rattus norvegicus [1]
  inhibition in vivo at 5 mg/kg: 84%

## CC(C)c1cc2c(=O)n3cc(C(=O)O)ccc3nc2s1
Rattus norvegicus [1]
  inhibition in vivo at 5 mg/kg: 100%

## CCCc1cc2c(=O)n3cc(-c4nnn[nH]4)ccc3nc2s1
Rattus norvegicus [1]
  inhibition in vivo at 5 mg/kg: 100%
Rattus norvegicus [2]
  inhibition in vivo at 5 mg/kg: 67%

## CC(C)c1cc2c(=O)n3cc(-c4nnn[nH]4)ccc3nc2s1
Rattus norvegicus [1]
  inhibition in vivo at 5 mg/kg: 28%

## O=C(O)c1cc(=O)c2c(OCC(O)COc3cccc4oc(C(=O)O)cc(=O)c34)cccc2o1
Rattus norvegicus [8]
  ID50: inactive

## CCc1cc2c(=O)n3cc(C#N)ccc3nc2s1
Rattus norvegicus [3]
  inhibition: No significant activity
Rattus norvegicus [1]
  inhibition in vivo at 5 mg/kg: 13%

## Cc1sc2nc3ccc(-c4nnn[nH]4)cn3c(=O)c2c1C
Rattus norvegicus [1]
  inhibition in vivo at 5 mg/kg: 30%
Rattus norvegicus [2]
  inhibition in vivo at 5 mg/kg: 21%

## CC(C)c1cc2c(=O)n3cc(C(N)=O)ccc3nc2s1
Rattus norvegicus [1]
  inhibition in vivo at 5 mg/kg: 100%

## CC(C)c1cc2c(=O)n3cc(C(=O)Nc4nn[nH]n4)ccc3nc2s1
Rattus norvegicus [1]
  inhibition in vivo at 5 mg/kg: 30%

## O=C(O)c1ccc2nc3sc(-c4ccccc4)cc3c(=O)n2c1
Rattus norvegicus [1]
  inhibition in vivo at 5 mg/kg: 17%
Rattus norvegicus [2]
  inhibition in vivo at 5 mg/kg: 17%

## CCc1cc2c(=O)n3cc(C(=O)OC)ccc3nc2s1
Rattus norvegicus [1]
  inhibition in vivo at 5 mg/kg: 100%
Rattus norvegicus [2]
  inhibition in vivo at 5 mg/kg: 75%

## CCCCc1cc2c(=O)n3cc(C(=O)Nc4nn[nH]n4)ccc3nc2s1
Rattus norvegicus [1]
  inhibition in vivo at 5 mg/kg: 18%

## Cc1cc2c(=O)n3cc(C#N)ccc3nc2s1
Rattus norvegicus [1]
  inhibition in vivo at 5 mg/kg: 88%
Rattus norvegicus [2]
  inhibition in vivo at 5 mg/kg: 100%

## O=C1c2ccccc2S(=O)(=O)c2cc(-c3nn[nH]n3)ccc21 [DOXANTRAZOLE]
Rattus norvegicus [9]
  ED50: 1.5 mg/kg
Rattus norvegicus [10]
  ED50: 5 mg/kg

## CCc1cc2c(=O)n3cc(C(=O)Nc4nn[nH]n4)ccc3nc2s1
Rattus norvegicus [3]
  inhibition: No significant activity
Rattus norvegicus [1]
  inhibition in vivo at 5 mg/kg: 62%

## Cc1cc2c(=O)n3cc(C(=O)Nc4nn[nH]n4)ccc3nc2s1
Rattus norvegicus [3]
  inhibition: No significant activity
Rattus norvegicus [1]
  inhibition in vivo at 5 mg/kg: 25%

## CCc1cc2c(=O)n3cc(-c4nnn[nH]4)ccc3nc2s1
Rattus norvegicus [6]
  inhibition in vivo at 0.5 mg/kg: 38%
Rattus norvegicus [7]
  inhibition in vivo at 0.1 mg/kg: 56%
Rattus norvegicus [1]
  inhibition in vivo at 5 mg/kg: 97%
